Results reported in ChEMBL document CHEMBL1129460, “Synthesis, biotransformation, and pharmacokinetic studies of 9-(beta-D-arabinofuranosyl)-6-azidopurine: a prodrug for ara-A designed to utilize the azide reduction pathway” (J Med Chem, 1996).

Key:
[1] = Pharmacokinetic parameter after dosing of 100 mg/kg of compound administered orally in brain; assay type: ADME, organism-based; parameters: dose 100 mg/kg, route oral; conditions: in vivo, po
Outline: (§1)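 Female NIH Swiss mice (24–28 g) dosed 100 mg/kg, iv or po by line. At least three mice were sacrificed per time point, 0.08–6 h, and whole brains were frozen at -20 °C. Extracts were assayed by HPLC-UV with AzdU internal standard. Noncompartmental analysis: linear trapezoidal AUC extrapolated to infinity, T1/2 = 0.693/λz, relative exposure re = AUC brain/AUC serum.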

[2] = Pharmacokinetic parameter after dosing of 100 mg/kg of compound administered intravenously in brain; assay type: ADME, organism-based; parameters: dose 100 mg/kg, route intravenous; conditions: in vivo, iv; outline: as §1
Mus musculus [3] = species on record: Mus musculus; assay: In vitro biotransformation of compound in mice liver homogenate 9-(beta-D-arabinifuranosyl)[…] analyte; assay type: ADME
Outline: (§2)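 Mouse liver washed in cold saline, homogenized with 1 or 1.5 weight equiv water; homogenate incubated at 37 °C with substrate (initial 100 µg/mL; coformycin co-incubated where stated), water-bath shaker, blank half kept. Samples at 0, 5, 15, 30 min and 1–5 h; acetonitrile precipitation with AzdU internal standard, gradient HPLC-UV for ara-H, ara-A and 6-AAP. Kel and T1/2 are averages of two studies.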

Mus musculus [4] = species on record: Mus musculus; assay: In vitro biotransformation of compound in mice liver homogenate 9-(beta-D-arabinifuranosyl)adenine(ara-A) analyte; assay type: ADME; outline: as §2
Mus musculus [5] = species on record: Mus musculus; assay: In vitro biotransformation of compound in mice liver homogenate 9-(beta-D-arabinifuranosyl)-6-hypoxanthine(ara-H) analyte; assay type: ADME; outline: as §2
Mus musculus [6] = species on record: Mus musculus; assay: In vitro biotransformation of compound along with coformycin in mice liver homogenate 9-(beta-D-arabinifuranosyl)adenine(ara-A) analyte; assay type: ADME; outline: as §2

| Activity [1] | Activity [2] | Kel (Mus musculus [3]) [h⁻¹] | T1/2 (Mus musculus [3]) [h] | Kel (Mus musculus [4]) [h⁻¹] | T1/2 (Mus musculus [4]) [h] | Kel (Mus musculus [5]) [h⁻¹] | T1/2 (Mus musculus [5]) [h] | Kel (Mus musculus [6]) [h⁻¹] | T1/2 (Mus musculus [6]) [h] | SMILES |
| --- | --- | --- | --- | --- | --- | --- | --- | --- | --- | --- |
| 1.35 | 0.05 | 0.31 | 2.24 | – | – | – | – | – | – | Nc1ncnc2c1ncn2[C@@H]1O[C@H](CO)[C@@H](O)[C@@H]1O [VIDARABINE] |
| 0.3 | 0.02 | – | – | 0.48 | 1.46 | 0.26 | 2.45 | – | – | [N-]=[N+]=Nc1ncnc2c1ncn2[C@@H]1O[C@H](CO)[C@@H](O)[C@@H]1O |
| – | – | – | – | – | – | – | – | 0.27 | 2.58 | OC[C@H]1O[C@@H](n2cnc3c2NC=NC[C@H]3O)[C@H](O)[C@@H]1O.[N-]=[N+]=Nc1ncnc2c1ncn2[C@@H]1O[C@H](CO)[C@@H](O)[C@@H]1O |
